Laboratory results published in ChEMBL document CHEMBL4020760, “Discovery of a Small Molecule Probe That Post-Translationally Stabilizes the Survival Motor Neuron Protein for the Treatment of Spinal Muscular Atrophy” (J Med Chem, 2017).
Active and inactive are the calls of the source. The calls are words filed in the database; no cut-off is given here.

Columns and labels:
[1] = Fraction unbound in mouse plasma; format: ADME, cell-free
How it was run: (§1)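 Plasma protein binding measured in mouse and human plasma and expressed as percent free.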

[2] = Fraction unbound in human plasma; format: ADME, cell-free; how it was run: as §1
Plasma [3] = experiment: Half life in mouse plasma after 60 mins; format: ADME, cell-free; conditions: 1 h
[4] = Half life in mouse liver microsomes; format: ADME, microsome; conditions: liver microsomes
How it was run: (§2)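 Compound stability in mouse and human liver microsomes, expressed as half-life in min.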

[5] = biological target: Survival motor neuron protein (Homo sapiens) (UniProt Q16637); experiment: Stabilization of SMN protein in 3813T fibroblasts derived from human SMA patient assessed as increase in SMN protein level after 48 hrs by SDS-PAGE and immunoblot
How it was run: (§3)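 hTERT-immortalized SMA patient 3813T fibroblasts seeded at 6000/well, next day dosed for 48 h at indicated concentrations, 0.1% DMSO. Lysed in boiling buffer (150 mM NaCl, 10 mM Tris pH 8.0, 2% SDS), run on 10% SDS-PAGE, SMN immunoblotted, normalized to tubulin or actin as fold over DMSO; one-way ANOVA with Dunnett.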

[6] = biological target: Survival motor neuron protein (Homo sapiens) (UniProt Q16637); experiment: Stabilization of SMN protein in 3813T fibroblasts derived from human SMA patient assessed as increase in SMN protein level at 2 uM after 48 hrs by SDS-PAGE and immunoblot; how it was run: as §3
Plasma [7] = experiment: Cmax in mouse plasma at 20 mg/kg, po; format: ADME, organism-based; set-up: dose 20 mg/kg, route oral; conditions: in vivo
[8] = Drug degradation in 0.1 to 1 N HCL after 1 to 24 hrs by LC-MS method
How it was run: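 Compound held in 0.1 N and 1 N HCl at 37 °C for 24 h; aliquots taken at 1, 2, 4, 6 and 24 h and analysed by LCMS for percent degradation.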

Plasma [9] = experiment: AUC (0 to 24 hrs) in mouse plasma at 20 mg/kg, ip; format: ADME, organism-based; set-up: dose 20 mg/kg, time < 24 hr, route intraperitoneal; conditions: in vivo
[10] = AUC (0 to 24 hrs) in mouse brain at 20 mg/kg, ip; format: ADME, organism-based; set-up: time < 24 hr, dose 20 mg/kg, route intraperitoneal
[11] = AUC (0 to 24 hrs) in mouse brain at 20 mg/kg, po; format: ADME, organism-based; set-up: time < 24 hr, dose 20 mg/kg, route oral
Brain [12] = experiment: Tmax in mouse brain at 20 mg/kg, ip; format: ADME, organism-based; conditions: in vivo
Brain [13] = experiment: Tmax in mouse brain at 20 mg/kg, po; format: ADME, organism-based; conditions: in vivo
Plasma [14] = experiment: Half life in mouse plasma at 20 mg/kg, ip; format: ADME, organism-based; conditions: in vivo
Plasma [15] = experiment: Half life in mouse plasma at 20 mg/kg, po; format: ADME, organism-based; conditions: in vivo
HEK293 [16] = experiment: Effect on human luciferase-tagged SMN mRNA expressed in HEK293 cells assessed as SMN exon 7 included transcript at 1 and 10 uM after 24 hrs by qRT-PCR relative to GAPDH mRNA expression; format: cell-based
How it was run: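 SMN2-luciferase reporter cells treated with compound; total RNA isolated with Trizol, DNase I treated and reverse transcribed. SYBR Green qPCR for SMN exon 7-included and full-length transcripts, with GAPDH as reference.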

Liver = experiment: Half life in human liver microsomes; format: ADME, microsome; how it was run: as §2
SH-SY5Y = experiment: Cytotoxicity against human SH-SY5Y cells assessed as reduction in cell viability at 100 times EC50 concentration after 48 hrs by CellTiter 96 AQueous one solution cell proliferation assay; format: cell-based
How it was run: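 SH-SY5Y cells seeded at 10,000/well, next day treated with graded compound doses in duplicate for 48 h, 0.2% DMSO constant; CellTiter 96 AQueous One reagent added for the last 4 h; cycloheximide 200 ng/mL as toxicity control.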

HEK293 [17] = experiment: Effect on luciferase expression in human HEK293 cells expressing SV40 promoter at 10 to 30 uM after 24 hrs by luciferase reporter gene assay; format: ADME, cell-based; conditions: hek293, 24 h
Oryctolagus cuniculus = species on record: Oryctolagus cuniculus; experiment: Effect on proteasome in rabbit reticulocyte lysates assessed as MBP-HPV-16 E6-mediated p53 degradation at 10 and 30 uM incubated for 30 mins prior to MBP-E6 addition by Western blot analysis
How it was run: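 Purified p53 and MBP-HPV16 E6. E6 (0.1 μM) or buffer then added for 2 h at 25 °C, stopped at 75 °C. p53 read by 10% SDS-PAGE/Western (PAb1801).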

HEK293 [18] = experiment: Effect on p62 level in HEK293 cells at 10 uM after 8 hrs by immunoblot analysis; format: functional, cell-based; conditions: Homo sapiens
How it was run: (§4)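 HEK293 cells exposed 8 h to DMSO, compound or chloroquine; LC3 and p62 assessed by immunoblot.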

HEK293 [19] = experiment: Effect on LC3-2 level in HEK293 cells at 10 uM after 8 hrs by immunoblot analysis; format: functional, cell-based; conditions: Homo sapiens; how it was run: as §4
[20] = biological target: Survival motor neuron protein (Homo sapiens) (UniProt Q16637); experiment: Stabilization of human luc fused SMN protein expressed in HEK293 cells at 10 uM after 24 hrs in presence of 10 uM cycloheximide by luciferase reporter gene assay; format: cell-based
How it was run: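 SMN2-luciferase reporter cells were maintained in high-glucose DMEM with 10% FBS, Pen/Strep and hygromycin at 37 °C. They were treated at the same time with cycloheximide (10 μM), to block protein synthesis, and with compound or DMSO. Cells were lysed at set time points, and SMN2-luc (firefly) and Renilla-luc activities were read by dual-luciferase assay.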

CYP2C19 = CYP2C19 (Homo sapiens, UniProt P33261); experiment: Inhibition of CYP2C19 (unknown origin) at 10 uM; format: ADME
CYP2D6 = CYP2D6 (Homo sapiens, UniProt P10635); experiment: Inhibition of CYP2D6 (unknown origin) at 10 uM; format: ADME
CYP3A4 = CYP3A4 (Homo sapiens, UniProt P08684); experiment: Inhibition of CYP3A4 (unknown origin) at 10 uM; format: ADME
[21] = biological target: Voltage-gated inwardly rectifying potassium channel KCNH2 (Homo sapiens, UniProt Q12809); experiment: Inhibition of human ERG at 10 uM
[22] = biological target: Survival motor neuron protein (Homo sapiens) (UniProt Q16637); experiment: Stabilization of human SMN protein expressed in HEK293 cells expressing SMN2 promoter assessed as additive effect on SMN stabilization in presence of 0.1: 0.1 to 10:10 ratio of LDN-75654 to compound after 24 hrs by luciferase reporter gene assay; format: cell-based
How it was run: (§5)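 SMN2 reporter cells exposed 24 h to the two compounds alone or combined at constant ratio, DMSO held at 0.2%, and SMN-luc read. Theoretical additive effect taken as the sum of the single-agent activities.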

[23] = biological target: Survival motor neuron protein (Homo sapiens) (UniProt Q16637); experiment: Stabilization of human SMN protein expressed in HEK293 cells expressing SMN2 promoter assessed as additive effect on SMN stabilization in presence of 0.1: 0.3 to 10:30 ratio of LDN-76070 to compound after 24 hrs by luciferase reporter gene assay; format: cell-based; how it was run: as §5
Renilla = experiment: Effect on renilla recombinant luciferase protein expressed in HEK293 cells at 10 uM after 24 hrs in presence of 10 uM cycloheximide by renilla luciferase reporter gene assay; format: cell-based
How it was run: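 SMN2-luc reporter cells given cycloheximide (10 μM) together with compound (10 μM) or DMSO. Lysed at set time points; SMN-luc and Renilla-luc activities measured.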

[24] = biological target: Survival motor neuron protein (Homo sapiens) (UniProt Q16637); experiment: Stabilization of SMN protein in 3813T fibroblasts derived from human SMA patient assessed as increase in SMN protein level after 48 hrs by SDS-PAGE and immunoblot
[25] = biological target: Survival motor neuron protein (Homo sapiens) (UniProt Q16637); experiment: Stabilization of SMN protein in 3813T fibroblasts derived from human SMA patient assessed as increase in SMN protein level at 2 uM after 48 hrs by SDS-PAGE and immunoblot

Survival motor neuron protein (Homo sapiens), sequence (Q16637 whole entry, the tested form may be a part): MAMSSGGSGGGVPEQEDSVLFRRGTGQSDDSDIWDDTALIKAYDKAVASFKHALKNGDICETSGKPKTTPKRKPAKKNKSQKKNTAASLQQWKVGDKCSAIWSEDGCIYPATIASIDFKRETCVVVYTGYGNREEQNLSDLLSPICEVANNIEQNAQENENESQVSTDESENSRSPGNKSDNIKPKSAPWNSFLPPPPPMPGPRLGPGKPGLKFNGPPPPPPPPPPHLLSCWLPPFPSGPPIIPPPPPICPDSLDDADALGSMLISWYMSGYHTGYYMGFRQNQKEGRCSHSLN
CYP2D6, sequence (P10635 whole entry): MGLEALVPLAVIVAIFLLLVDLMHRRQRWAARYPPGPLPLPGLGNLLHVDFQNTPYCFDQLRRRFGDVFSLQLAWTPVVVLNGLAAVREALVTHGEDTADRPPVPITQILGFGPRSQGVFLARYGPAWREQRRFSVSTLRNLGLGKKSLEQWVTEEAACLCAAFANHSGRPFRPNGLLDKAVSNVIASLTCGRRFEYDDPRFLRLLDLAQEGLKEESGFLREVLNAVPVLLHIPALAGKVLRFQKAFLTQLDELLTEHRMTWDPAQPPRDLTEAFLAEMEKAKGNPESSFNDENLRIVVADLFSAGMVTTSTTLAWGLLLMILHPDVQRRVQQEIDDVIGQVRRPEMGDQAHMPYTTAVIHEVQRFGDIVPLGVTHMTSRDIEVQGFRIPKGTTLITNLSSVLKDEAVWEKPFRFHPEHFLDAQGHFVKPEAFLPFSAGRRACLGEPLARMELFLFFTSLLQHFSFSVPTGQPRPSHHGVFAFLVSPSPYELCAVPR
CYP2C19, sequence (P33261 whole entry): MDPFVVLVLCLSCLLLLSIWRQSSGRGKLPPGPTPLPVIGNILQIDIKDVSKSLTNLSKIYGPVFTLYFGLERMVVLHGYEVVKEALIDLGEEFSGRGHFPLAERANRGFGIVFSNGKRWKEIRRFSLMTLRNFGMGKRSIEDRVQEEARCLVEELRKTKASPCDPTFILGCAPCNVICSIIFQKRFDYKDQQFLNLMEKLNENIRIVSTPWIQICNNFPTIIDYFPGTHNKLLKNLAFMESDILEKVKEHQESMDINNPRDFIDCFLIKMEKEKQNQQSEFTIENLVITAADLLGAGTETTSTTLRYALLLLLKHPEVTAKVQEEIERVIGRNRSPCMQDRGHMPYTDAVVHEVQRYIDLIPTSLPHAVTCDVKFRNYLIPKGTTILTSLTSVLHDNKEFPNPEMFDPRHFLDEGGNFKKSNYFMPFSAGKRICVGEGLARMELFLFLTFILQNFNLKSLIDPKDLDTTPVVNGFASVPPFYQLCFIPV
CYP3A4, sequence (P08684 whole entry): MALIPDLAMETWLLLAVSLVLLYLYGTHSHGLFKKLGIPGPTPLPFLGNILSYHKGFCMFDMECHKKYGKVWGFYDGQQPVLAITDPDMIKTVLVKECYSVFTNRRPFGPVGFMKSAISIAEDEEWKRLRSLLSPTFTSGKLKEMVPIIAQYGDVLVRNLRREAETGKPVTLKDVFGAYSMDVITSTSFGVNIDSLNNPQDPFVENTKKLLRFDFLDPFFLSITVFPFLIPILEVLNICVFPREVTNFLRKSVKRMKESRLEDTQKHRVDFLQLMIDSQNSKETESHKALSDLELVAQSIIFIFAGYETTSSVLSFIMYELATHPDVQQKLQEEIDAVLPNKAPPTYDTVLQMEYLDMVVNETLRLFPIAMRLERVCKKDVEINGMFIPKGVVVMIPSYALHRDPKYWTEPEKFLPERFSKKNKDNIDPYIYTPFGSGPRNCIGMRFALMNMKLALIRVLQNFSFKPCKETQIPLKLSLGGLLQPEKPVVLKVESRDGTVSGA
Voltage-gated inwardly rectifying potassium channel KCNH2, sequence (Q12809 whole entry): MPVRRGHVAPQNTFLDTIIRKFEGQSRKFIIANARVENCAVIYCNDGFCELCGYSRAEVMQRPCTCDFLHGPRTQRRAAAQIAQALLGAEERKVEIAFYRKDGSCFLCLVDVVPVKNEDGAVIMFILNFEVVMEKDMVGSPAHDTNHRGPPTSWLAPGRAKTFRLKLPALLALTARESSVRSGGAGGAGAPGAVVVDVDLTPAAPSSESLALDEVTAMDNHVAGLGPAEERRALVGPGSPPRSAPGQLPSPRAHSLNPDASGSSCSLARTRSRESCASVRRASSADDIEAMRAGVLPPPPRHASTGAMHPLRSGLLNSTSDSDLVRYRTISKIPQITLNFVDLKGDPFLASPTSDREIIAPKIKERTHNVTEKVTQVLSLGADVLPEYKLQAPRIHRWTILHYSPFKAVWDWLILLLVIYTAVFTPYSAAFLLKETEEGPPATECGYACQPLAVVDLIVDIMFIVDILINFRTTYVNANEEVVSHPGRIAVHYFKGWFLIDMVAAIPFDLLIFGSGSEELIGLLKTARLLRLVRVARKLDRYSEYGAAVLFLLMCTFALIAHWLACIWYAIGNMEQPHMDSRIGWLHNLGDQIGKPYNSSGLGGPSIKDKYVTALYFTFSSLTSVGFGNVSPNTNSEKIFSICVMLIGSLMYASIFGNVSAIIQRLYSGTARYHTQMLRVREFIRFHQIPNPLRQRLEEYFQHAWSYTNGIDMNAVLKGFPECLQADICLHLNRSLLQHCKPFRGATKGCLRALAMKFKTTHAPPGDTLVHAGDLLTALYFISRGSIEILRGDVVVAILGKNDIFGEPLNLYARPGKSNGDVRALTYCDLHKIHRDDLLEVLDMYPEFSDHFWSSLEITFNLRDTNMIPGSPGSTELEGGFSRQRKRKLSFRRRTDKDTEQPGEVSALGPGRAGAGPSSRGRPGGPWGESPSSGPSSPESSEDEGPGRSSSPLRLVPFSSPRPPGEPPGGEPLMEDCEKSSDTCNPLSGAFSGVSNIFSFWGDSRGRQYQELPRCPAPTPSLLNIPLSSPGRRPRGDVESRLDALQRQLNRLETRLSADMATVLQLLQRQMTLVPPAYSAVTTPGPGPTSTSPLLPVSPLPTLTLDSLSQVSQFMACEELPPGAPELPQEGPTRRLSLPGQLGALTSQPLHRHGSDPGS

O=C(Nc1ncc(C2(O)CCC2)s1)c1ccc(F)c(Cl)c1
fraction unbound [1]: 0.047 | fraction unbound [2]: 0.035 | t1/2 (Plasma [3]): 5.43 h | half-life [4]: 0.65 h | Activity [5]: Dose-dependent effect | fold change (FC) [6]: 2 | Cmax (Plasma [7]): 286 ng/mL | Drug degradation [8]: < 5% | AUC (Plasma [9]): 34291 ng·h/mL | AUC(0-t) at 24 h [10]: 51300 ng·h/mL | AUC(0-t) at 24 h [11]: 2220 ng·h/mL | Tmax (Brain [12]): 0.5 h | Tmax (Brain [13]): 0.5 h | t1/2 (Plasma [14]): 2.2 h | t1/2 (Plasma [15]): 3.4 h | Activity (HEK293 [16]): inactive | t1/2 (Liver): > 2 h | Activity (SH-SY5Y): Non-Toxic | Activity (HEK293 [17]): Non-Toxic | Activity (Oryctolagus cuniculus): inactive | Activity (HEK293 [18]): inactive | Activity (HEK293 [19]): inactive | Activity [20]: Active | inhibition at 10 µM (CYP2C19): < 50% | inhibition at 10 µM (CYP2D6): < 50% | inhibition at 10 µM (CYP3A4): < 50% | inhibition (INH) [21]: Not Active | Activity [22]: inactive | Activity [23]: Active | Activity (Renilla): inactive | Activity [24]: Dose-dependent effect | fold change (FC) [25]: 2
